Measurements taken from ChEMBL document CHEMBL2086252, “Syntheses and evaluation of anticonvulsant activity of novel branched alkyl carbamates” (J Med Chem, 2012).
Calls of active or inactive are those of the source.

Columns and labels:
Mus musculus [1] = assay: Anticonvulsant activity in albino CF1 mouse assessed as protection against subcutaneous metrazol-induced seizures at 300 mg/kg, ip after 4 hrs; type: functional, organism-based; parameters: dose 300 mg/kg
Method in brief: (§1)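 Mice dosed ip at 30, 100 or 300 mg/kg, then tested 0.5 h and 4 h after administration in the MES or scMet test. Protection was recorded as animals protected over animals tested. Neurotoxicity was recorded as motor impairment or sedation, as animals affected over animals tested.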

Mus musculus [2] = assay: Anticonvulsant activity in albino CF1 mouse assessed as protection against maximal electroshock-induced seizures at 300 mg/kg, ip after 0.5 hrs; type: functional, organism-based; parameters: dose 300 mg/kg; method in brief: as §1
Mus musculus [3] = assay: Neurotoxicity in albino CF1 mouse assessed as minimal motor impairment at 30 mg/kg, ip after 4 hrs by rotarod test; type: toxicity, organism-based; parameters: dose 30 mg/kg, route intraperitoneal; details: in vivo; method in brief: as §1
Mus musculus [4] = assay: Anticonvulsant activity in albino CF1 mouse assessed as protection against subcutaneous metrazol-induced seizures at 100 mg/kg, ip after 4 hrs; type: functional, organism-based; parameters: dose 100 mg/kg; method in brief: as §1
Rattus norvegicus [5] = assay: Neurotoxicity in pilocarpine-induced status epilepticus Sprague-Dawley albino rat model assessed as minimal motor impairment at 100 mg/kg, ip after 0.25 hr by rotarod test; type: toxicity, organism-based; parameters: dose 100 mg/kg, route intraperitoneal; details: in vivo
Rattus norvegicus [6] = assay: Neurotoxicity in Sprague-Dawley albino rat assessed as minimal motor impairment at 30 mg/kg, po by rotarod test; type: toxicity, organism-based; parameters: dose 30 mg/kg, route oral; details: in vivo
Method in brief: (§2)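 Rats dosed orally. Anti-MES protection was scored as animals protected over animals tested at each time after dosing. Neurotoxicity was scored as motor impairment or sedation, as animals affected over animals tested.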

Mus musculus [7] = assay: Anticonvulsant activity in albino CF1 mouse assessed as protection against maximal electroshock-induced seizures at 100 mg/kg, ip after 4 hrs; type: functional, organism-based; parameters: dose 100 mg/kg; method in brief: as §1
Mus musculus [8] = assay: Anticonvulsant activity in albino CF1 mouse assessed as protection against maximal electroshock-induced seizures at 300 mg/kg, ip after 4 hrs; type: functional, organism-based; parameters: dose 300 mg/kg; method in brief: as §1
Mus musculus [9] = assay: Anticonvulsant activity in albino CF1 mouse assessed as protection against maximal electroshock-induced seizures at 30 mg/kg, ip after 4 hrs; type: functional, organism-based; parameters: dose 30 mg/kg; method in brief: as §1
Rattus norvegicus [10] = assay: Neurotoxicity in pilocarpine-induced status epilepticus Sprague-Dawley albino rat model assessed as minimal motor impairment at 100 mg/kg, ip after 0.5 hrs by rotarod test; type: toxicity, organism-based; parameters: dose 100 mg/kg, route intraperitoneal; details: in vivo
Rattus norvegicus [11] = assay: Neurotoxicity in pilocarpine-induced status epilepticus Sprague-Dawley albino rat model assessed as minimal motor impairment at 300 mg/kg, ip after 4 hrs by rotarod test; type: toxicity, organism-based; parameters: dose 300 mg/kg, route intraperitoneal; details: in vivo
Method in brief: (§3)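 Rat pilocarpine status epilepticus model: test carbamate given at 0 or 30 min after the first observed Racine stage 3 motor seizure, which marks SE onset. Neurotoxicity was scored within the same model.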

Mus musculus [12] = assay: Anticonvulsant activity in albino CF1 mouse assessed as protection against subcutaneous metrazol-induced seizures at 30 mg/kg, ip after 0.5 hrs; type: functional, organism-based; parameters: dose 30 mg/kg; method in brief: as §1
Rattus norvegicus [13] = assay: Neurotoxicity in pilocarpine-induced status epilepticus Sprague-Dawley albino rat model assessed as minimal motor impairment at 30 mg/kg, ip after 1 hr by rotarod test; type: toxicity, organism-based; parameters: dose 30 mg/kg, route intraperitoneal; details: in vivo; method in brief: as §3
Rattus norvegicus [14] = assay: Neurotoxicity in pilocarpine-induced status epilepticus Sprague-Dawley albino rat model assessed as minimal motor impairment at 30 mg/kg, ip after 0.5 hrs by rotarod test; type: toxicity, organism-based; parameters: dose 30 mg/kg, route intraperitoneal; details: in vivo; method in brief: as §3
Rattus norvegicus [15] = assay: Neurotoxicity in pilocarpine-induced status epilepticus Sprague-Dawley albino rat model assessed as minimal motor impairment at 300 mg/kg, ip after 0.25 hr by rotarod test; type: toxicity, organism-based; parameters: dose 300 mg/kg, route intraperitoneal; details: in vivo; method in brief: as §3
Rattus norvegicus [16] = assay: Neurotoxicity in pilocarpine-induced status epilepticus Sprague-Dawley albino rat model assessed as minimal motor impairment at 300 mg/kg, ip after 0.5 hrs by rotarod test; type: toxicity, organism-based; parameters: dose 300 mg/kg, route intraperitoneal; details: in vivo; method in brief: as §3
Rattus norvegicus [17] = assay: Neurotoxicity in pilocarpine-induced status epilepticus Sprague-Dawley albino rat model assessed as minimal motor impairment at 30 mg/kg, ip after 4 hrs by rotarod test; type: toxicity, organism-based; parameters: dose 30 mg/kg, route intraperitoneal; details: in vivo; method in brief: as §3
Rattus norvegicus [18] = assay: Anticonvulsant activity in Sprague-Dawley albino rat assessed as protection against maximal electroshock-induced seizures at 30 mg/kg, po after 1 hr; type: functional, organism-based; parameters: dose 30 mg/kg; method in brief: as §2
Mus musculus [19] = assay: Neurotoxicity in albino CF1 mouse assessed as minimal motor impairment at 300 mg/kg, ip after 0.5 hrs by rotarod test; type: toxicity, organism-based; parameters: dose 300 mg/kg, route intraperitoneal; details: in vivo; method in brief: as §1
Rattus norvegicus [20] = assay: Neurotoxicity in pilocarpine-induced status epilepticus Sprague-Dawley albino rat model assessed as minimal motor impairment at 300 mg/kg, ip after 2 hrs by rotarod test; type: toxicity, organism-based; parameters: dose 300 mg/kg, route intraperitoneal; details: in vivo; method in brief: as §3
Rattus norvegicus [21] = assay: Neurotoxicity in pilocarpine-induced status epilepticus Sprague-Dawley albino rat model assessed as minimal motor impairment at 30 mg/kg, ip after 2 hrs by rotarod test; type: toxicity, organism-based; parameters: dose 30 mg/kg, route intraperitoneal; details: in vivo; method in brief: as §3
Mus musculus [22] = assay: Anticonvulsant activity in albino CF1 mouse assessed as protection against subcutaneous metrazol-induced seizures at 300 mg/kg, ip after 0.5 hrs; type: functional, organism-based; parameters: dose 300 mg/kg; method in brief: as §1
Rattus norvegicus [23] = assay: Neurotoxicity in pilocarpine-induced status epilepticus Sprague-Dawley albino rat model assessed as minimal motor impairment at 30 mg/kg, ip after 0.25 hr by rotarod test; type: toxicity, organism-based; parameters: dose 30 mg/kg, route intraperitoneal; details: in vivo; method in brief: as §3
Rattus norvegicus [24] = assay: Neurotoxicity in pilocarpine-induced status epilepticus Sprague-Dawley albino rat model assessed as minimal motor impairment at 100 mg/kg, ip after 2 hrs by rotarod test; type: toxicity, organism-based; parameters: dose 100 mg/kg, route intraperitoneal; details: in vivo
Rattus norvegicus [25] = assay: Anticonvulsant activity in Sprague-Dawley albino rat assessed as protection against pilocarpine-induced status epilepticus at 65 mg/kg, ip; type: functional, organism-based; parameters: dose 65 mg/kg
Method in brief: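 Pilocarpine status epilepticus model in rats. Number and severity of convulsive seizures were observed behaviourally.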

Mus musculus [26] = assay: Anticonvulsant activity in albino CF1 mouse assessed as protection against maximal electroshock-induced seizures at 30 mg/kg, ip after 0.5 hrs; type: functional, organism-based; parameters: dose 30 mg/kg; method in brief: as §1
Rattus norvegicus [27] = assay: Neurotoxicity in pilocarpine-induced status epilepticus Sprague-Dawley albino rat model assessed as minimal motor impairment at 100 mg/kg, ip after 1 hr by rotarod test; type: toxicity, organism-based; parameters: dose 100 mg/kg, route intraperitoneal; details: in vivo
Rattus norvegicus [28] = assay: Neurotoxicity in pilocarpine-induced status epilepticus Sprague-Dawley albino rat model assessed as minimal motor impairment at 100 mg/kg, ip after 4 hrs by rotarod test; type: toxicity, organism-based; parameters: dose 100 mg/kg, route intraperitoneal; details: in vivo
Mus musculus [29] = assay: Neurotoxicity in albino CF1 mouse assessed as minimal motor impairment at 100 mg/kg, ip after 4 hrs by rotarod test; type: toxicity, organism-based; parameters: dose 100 mg/kg, route intraperitoneal; details: in vivo; method in brief: as §1
Rattus norvegicus [30] = assay: Anticonvulsant activity in Sprague-Dawley albino rat assessed as protection against maximal electroshock-induced seizures at 30 mg/kg, po after 30 mins; type: functional, organism-based; parameters: dose 30 mg/kg; method in brief: as §2
Mus musculus [31] = assay: Anticonvulsant activity in albino CF1 mouse assessed as protection against subcutaneous metrazol-induced seizures at 100 mg/kg, ip after 0.5 hrs; type: functional, organism-based; parameters: dose 100 mg/kg; method in brief: as §1
Rattus norvegicus [32] = assay: Anticonvulsant activity in Sprague-Dawley albino rat assessed as protection against maximal electroshock-induced seizures at 30 mg/kg, po after 4 hrs; type: functional, organism-based; parameters: dose 30 mg/kg; method in brief: as §2
Mus musculus [33] = assay: Anticonvulsant activity in albino CF1 mouse assessed as protection against subcutaneous metrazol-induced seizures at 30 mg/kg, ip after 4 hrs; type: functional, organism-based; parameters: dose 30 mg/kg; method in brief: as §1
Mus musculus [34] = assay: Neurotoxicity in albino CF1 mouse assessed as minimal motor impairment at 300 mg/kg, ip after 4 hrs by rotarod test; type: toxicity, organism-based; parameters: dose 300 mg/kg, route intraperitoneal; details: in vivo; method in brief: as §1
Rattus norvegicus [35] = assay: Anticonvulsant activity in Sprague-Dawley albino rat assessed as protection against maximal electroshock-induced seizures at 30 mg/kg, po after 2 hrs; type: functional, organism-based; parameters: dose 30 mg/kg; method in brief: as §2
Rattus norvegicus [36] = assay: Anticonvulsant activity in Sprague-Dawley albino rat assessed as protection against maximal electroshock-induced seizures at 30 mg/kg, po after 15 mins; type: functional, organism-based; parameters: dose 30 mg/kg; method in brief: as §2
Mus musculus [37] = assay: Neurotoxicity in albino CF1 mouse assessed as minimal motor impairment at 30 mg/kg, ip after 0.5 hrs by rotarod test; type: toxicity, organism-based; parameters: dose 30 mg/kg, route intraperitoneal; details: in vivo; method in brief: as §1
Rattus norvegicus [38] = assay: Anticonvulsant activity in po dosed Sprague-Dawley albino rat assessed as protection against subcutaneous metrazol-induced seizures; type: functional
Method in brief: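 Quantitative testing: rats dosed orally or ip in MES and scMet tests, and mice dosed ip, including the 6 Hz (32 mA) psychomotor seizure test. ED50 and TD50 were reported in mg/kg with ranges in parentheses. Protective index was calculated as TD50/ED50.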

CCC(C)CCOC(N)=O (racemic)
active: Activity (Mus musculus [2]) | Activity (Rattus norvegicus [25])
inactive: Activity (Mus musculus [1]) | Activity (Mus musculus [4]) | Activity (Mus musculus [7]) | Activity (Mus musculus [8]) | Activity (Mus musculus [9]) | Activity (Mus musculus [12]) | Activity (Rattus norvegicus [18]) | Activity (Mus musculus [22]) | Activity (Mus musculus [26]) | Activity (Rattus norvegicus [30]) | Activity (Mus musculus [31]) | Activity (Rattus norvegicus [32]) | Activity (Mus musculus [33]) | Activity (Rattus norvegicus [35]) | Activity (Rattus norvegicus [36])
Toxic: Activity (Rattus norvegicus [5]) | Activity (Rattus norvegicus [10]) | Activity (Rattus norvegicus [15]) | Activity (Rattus norvegicus [16]) | Activity (Mus musculus [19])
Non-toxic: Activity (Mus musculus [3]) | Activity (Rattus norvegicus [6]) | Activity (Rattus norvegicus [11]) | Activity (Rattus norvegicus [13]) | Activity (Rattus norvegicus [14]) | Activity (Rattus norvegicus [17]) | Activity (Rattus norvegicus [20]) | Activity (Rattus norvegicus [21]) | Activity (Rattus norvegicus [23]) | Activity (Rattus norvegicus [24]) | Activity (Rattus norvegicus [27]) | Activity (Rattus norvegicus [28]) | Activity (Mus musculus [29]) | Activity (Mus musculus [34]) | Activity (Mus musculus [37])

CCCC(CCC)C(=O)O [VALPROIC ACID]
646 mg/kg: ED50 (Rattus norvegicus [38])
